# Source: PubChem (several laboratories)
# UBC13 polyUb – human UBC13 polyubiquitination inhibition | UBC13 polyubiquitin chain formation, TR-FRET | P61088 | AID 485273 | 0.47% of 330,000 active | inhibition, % at 20 µM; in the data active = inhibition above about 45%, passing the limit was not always enough
# Target sequence (P61088 whole entry, looked up): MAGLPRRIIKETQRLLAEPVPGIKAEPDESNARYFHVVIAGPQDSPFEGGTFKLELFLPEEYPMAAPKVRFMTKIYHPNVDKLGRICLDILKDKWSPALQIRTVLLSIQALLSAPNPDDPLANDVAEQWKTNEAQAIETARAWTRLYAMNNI
# MEKK2wt PB1 HTS – raises or lowers MEK5 binding to wildtype human MEKK2 PB1 domain | bead flow cytometry, Alexa488-MEK5 binding to MEKK2 WT; actives lie on both sides | 1.1% of 290,000 active | binding response (% of control), % at 10 µM | AID 1531; in the data active = binding response below about 67% or above about 130%
# MEKK2 mut-MEK5 – signal of MEK5 binding to mutant human MEKK2 PB1 domain. 0.35% of 290,000 active. bead flow cytometry, Alexa488-MEK5 binding to MEKK2 mutant. percent response, % at 10 µM. AID 1530; in the data active = percent response above about 24%, passing the limit was not always enough
# MEKK3 PB1 HTS – raises or lowers MEK5 binding to the human MEKK3 PB1 domain; Q99759; bead-based flow cytometry, Alexa488-MEK5 binding to MEKK3; actives lie on both sides; 0 = blocked by unlabeled MEK5, 100 = vehicle; AID 1529; 1.4% of 290,000 active; binding response (% of control), % at 10 µM;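 active = binding response more than 3 SD above or below the average of its plate-row segment, actives on both sides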;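 note: Alexa488 bead fluorescence after subtracting the streptavidin-only scavenger bead signal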
# Pemphigus Ab inh – human desmoglein-3 autoantibody binding inhibition; 0.48% of 310,000 active; binding (percent of control), % at 10 µM; P32926; DSG3-coupled beads, scFv-anti-DSG3-GFP binding, flow cytometry; stronger effect = lower value;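 active = binding more than 3 SD below its plate's average and above zero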;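 note: hits lower antibody fragment binding to DSG3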
# Apaf-1 inh – human Apaf-1 inhibition | O14727 | reconstituted apoptosome caspase-3 activity, DEVD-Rh110 fluorescence | inhibition, % at 20 µM | 0.71% of 330,000 active; active = inhibition of at least 40% at 20 µM;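 note: plate controls were DMSO wells for no effect and DEVD-CHO caspase inhibitor wells for full effect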
#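 System: Apoptosome proteins | Medium: Hepes pH 7.5 with detergent and BSA | Also added: Cytochrome c trigger plus (Z-DEVD)2-Rh110 caspase-3 substrate | Incubation: 30 min compound preincubation, 50 min activation, room temperature | Detection: Rhodamine 110 fluorescence at Ex 480/Em 540 nm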
# MEKK2wt confirm – raises or lowers MEK5 binding to wildtype human MEKK2, retest. 2.4% of 5,900 active. shares compounds with MEKK3 PB1 HTS. binding response (% of control), % at 10 µM. bead flow cytometry, Alexa488-MEK5 binding to MEKK2 WT; actives lie on both sides; in the data active = binding response below about 16% or above about 210%; inactive = in between
# MEKK2mut-MEK5 – signal of MEK5 binding to mutant human MEKK2, retest; 2% of 5,900 active; AID 1893; bead flow cytometry, Alexa488-MEK5 binding to MEKK2 mutant; percent response, % at 10 µM; shares compounds with MEKK3 PB1 HTS; in the data active = percent response mostly above about 71%, no sharp cut-off; inactive = mostly below about 38%;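 note: higher means compound restores mutant binding toward wildtype level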
# MEKK3 confirm – confirmation of inhibitors of MEK5 binding to human MEKK3; bead flow cytometry, Alexa488-MEK5 binding to MEKK3; stronger effect = lower value; binding response (% of control), % at 10 µM; 1.8% of 5,900 active; shares compounds with MEKK3 PB1 HTS; AID 1894;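 active = binding response below 72% of control, or above a set upper limit, though filed actives all read lower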;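 note: 100% = DMSO only wells and 0% = binding blocked by excess unlabeled MEK5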
# * = called active by the depositor; u = inconclusive; x = no result shown; [ ] = remark or other dose. The list is not random: actives were taken first. Their share in the collection is about 3.2%.
SMILES,UBC13 polyUb,MEKK2wt PB1 HTS,MEKK2 mut-MEK5,MEKK3 PB1 HTS,Pemphigus Ab inh,Apaf-1 inh,MEKK2wt confirm,MEKK2mut-MEK5,MEKK3 confirm
CC(C)N1C(=O)NC2(c3ccccc3)N(C)C(=O)N(C)C12c1ccccc1 (stereo not drawn),2.9,99.0,-6.0,105.0,98.9,-7.0,x,x,x
CC[C@]1(C(=O)OC)[C@H]2C(=O)N(C)C(=O)[C@H]2[C@H]2CN=C(SCc3ccc(C#N)cc3)N21,x,x,x,x,112.8,17.0,x,x,x
O=C(NCCCN1CCCCC1)C1CCC(CNS(=O)(=O)c2cccc3nsnc23)CC1 (stereo not drawn),-9.7,101.0,1.0,95.0,102.7,4.5,x,x,x
CC(N=c1ccccn1C(=O)Nc1ccc(F)cc1)c1ccco1 (stereo not drawn),5.9,-4.0*[inhibitor],-39.0,0.0*[inhibitor],76.1,-18.6,95.0,-18.0,95.0
CCN(CC)CCN(C(=O)c1ccc2c(c1)CCCC2)c1nc2c(C)cccc2s1,7.9,158.0*,29.0*,111.0,108.0,30.9,107.0,1.0,102.0
O=C(CN1C(=O)C(=O)c2ccccc21)NC1CCCCC1,-5.8,98.0,0.0,48.0*[inhibitor],101.7,1.8,101.0,5.0,100.0
CCNC(=S)NC1CC2CCC(C1)N2Cc1ccccc1 (stereo not drawn),0.0,104.0,1.0,100.0,108.7,-9.7,x,x,x
O=C(OCC(=O)c1ccc(Cl)s1)c1ccc(CO)cc1,-2.6,x,x,x,100.0,6.2,x,x,x
C/C(=N\NC(=O)c1c(Cl)c(C)nn1C)c1cccc(NC(=O)C2CCCC2)c1,-10.1,116.0,9.0,109.0,x,1.7,x,x,x
Cn1c(=O)n(Cc2ccc(Cl)cc2)c(=O)c2c1nc1n2CCN1Cc1ccco1,7.4,113.0,5.0,109.0,x,18.7,x,x,x
CN1CCN(c2nc3cc(C(F)(F)F)ccc3n3cccc23)CC1,8.0,140.0*,4.0,103.0,116.8,32.3,135.0,19.0,109.0
Cc1ccc2nc(SCC(=O)N3CCCc4ccccc43)nc(=O)n2c1,x,x,x,x,122.9,x,x,x,x
COc1cc(NC(=O)c2cc(C)nc3ccccc23)cc(OC)c1,-7.4,117.0,7.0,129.0*,101.8,8.3,96.0,-4.0,98.0
Cc1ccc(OCc2ccc(C#N)cc2)c(C(=O)c2cc(C#N)c(=O)n(C3CC3)c2)c1,-0.8,115.0,52.0*,107.0,105.2,7.4,101.0,-15.0,98.0
CCn1c(CC(=O)Nc2ccccc2F)nnc1SCC(=O)NC1CCCCC1,8.7,99.0,1.0,100.0,101.8,8.2,x,x,x
O=c1c2ccccc2c(C=Nc2ccc(Cl)cn2)c(O)n1-c1cc(Cl)ccc1N1CCOCC1,-25.4,2.0*[inhibitor],-46.0,2.0*[inhibitor],98.3,25.3,84.0,-5.0,97.0
COc1ccccc1NS(=O)(=O)c1ccc(C(N)=O)cc1,-2.6,35.0*[inhibitor],-76.0,28.0*[inhibitor],96.9,2.5,99.0,-2.0,99.0
CN(C)CCNc1ncnc2oc(-c3ccccc3)c(-c3ccccc3)c12,5.2,122.0,17.0,109.0,91.1,11.7,x,x,x
CCN(CC)S(=O)(=O)c1ccc(O)c(NC(=O)COc2ccc(S(=O)(=O)N3CCOCC3)cc2)c1,x,x,x,x,91.3,x,x,x,x
O=C(NCc1ccco1)C1CCN(c2ccc(S(=O)(=O)N3CCOCC3)cc2[N+](=O)[O-])CC1,-29.0,79.0,-10.0,71.0*[inhibitor],97.5,2.8,100.0,-1.0,102.0
CC1=C(C#N)C(C)(C)C(C#N)=C(C)N1,x,x,x,x,104.8,x,x,x,x
CCOC(=O)NN1C(=O)c2ccccc2NC1c1ccccc1 (stereo not drawn),28.4,105.0,1.0,149.0*,95.6,-0.1,119.0,15.0,107.0
C=CCN(C#N)c1nc(OC)nc(N2CCCC2)n1,-3.1,130.0,11.0,130.0*,92.9,1.3,85.0,-7.0,80.0
Cc1ccc2nc(COC(=O)c3cccnc3Cl)cc(=O)n2c1,x,x,x,x,111.3,x,x,x,x
CCOc1ccc(OCC(=O)NCCc2nc3ccccc3[nH]2)cc1,2.2,110.0,3.0,111.0,78.9,22.8,x,x,x
SMILES,UBC13 polyUb,MEKK2wt PB1 HTS,MEKK2 mut-MEK5,MEKK3 PB1 HTS,Pemphigus Ab inh,Apaf-1 inh,MEKK2wt confirm,MEKK2mut-MEK5,MEKK3 confirm
O=C(Cn1cc[n+](CC(=O)c2ccc(Cl)cc2Cl)c1)c1ccc(Cl)cc1Cl,35.0,174.0*,39.0,109.0,109.5,19.7,153.0,24.0,108.0
NC(=O)C(c1ccccn1)c1ncc(C(F)(F)F)cc1Cl (stereo not drawn),-1.8,52.0,-14.0,40.0*[inhibitor],100.9,-5.2,101.0,-1.0,103.0
Cc1ccc2c(c1)C1CN(C)CCC1N2S(=O)(=O)c1ccccc1F (stereo not drawn),8.0,x,x,x,x,-14.8,x,x,x
Cn1cc(S(=O)(=O)N2CCN(c3cccc(Cl)c3)CC2)c(=O)n(C)c1=O,19.6,132.0,29.0,129.0*,102.9,-22.4,109.0,10.0,103.0
O=C(CN1CCN(Cc2ccccc2F)CC1)Nc1ccccc1Cl,-0.8,104.0,-1.0,99.0,90.2,14.5,x,x,x
COc1cc(NC(=O)Cn2c(=O)n(CC3CCCO3)c(=O)c3ccccc32)cc(OC)c1 (stereo not drawn),-12.4,113.0,0.0,138.0*,94.1,1.6,116.0,14.0,109.0
CCOC(=O)/C(=C\c1ccc(N2CCC(c3ccccc3)=N2)cc1)C(C)=O,x,x,x,x,144.2,x,x,x,x
CN(/N=C/c1cccnc1)C1=NS(=O)(=O)c2ccccc21,x,107.0,0.0,109.0,102.4,x,x,x,x
CCN(CC)CCN(C(=O)CCOc1ccccc1)c1nc2c(F)cc(F)cc2s1,8.0,148.0*,17.0,106.0,120.1,1.1,142.0,33.0,107.0
CC(C)N1C/C(=C/c2cccnc2)C(=O)/C(=C/c2cccnc2)C1,x,107.0,7.0,110.0,106.3,x,x,x,x
Cc1ccc(S(=O)(=O)NOCc2ccccc2)cc1,x,x,x,x,97.9,7.8,x,x,x
CCOc1cccc(C(=O)Nc2ccc(N(CC)CC)cc2)c1,8.8,83.0,-5.0,85.0,x,15.4,x,x,x
O=C(NCc1nc(-c2ccccc2)no1)c1cccs1,1.5,-4.0*[inhibitor],-39.0,0.0*[inhibitor],83.1,-3.1,95.0,0.0,99.0
Cc1c(OC(C)C(=O)NCC2CCC(C(=O)O)CC2)ccc2c3c(c(=O)oc12)CCCC3 (stereo not drawn),1.2,105.0,2.0,102.0,u,-1.0,x,x,x
